From ChEMBL document CHEMBL3044653, “Synthesis and herbicidal activity of 2-(substituted phenoxyacetoxy)alkyl-5,5-dimethyl-1,3,2-dioxaphosphinan-2-one” (J Agric Food Chem, 2012)

How the values were obtained:
Gossypium hirsutum = assay: Toxicity in Gossypium hirsutum (cotton) plant assessed as inhibition at 150 g/hectare; format: organism-based; conditions: in vivo
Outline: (§1)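 For crop selectivity, conventional crop varieties were planted in 12 cm diameter plots and given a postemergence treatment at 150 g ai/ha. Injury was scored as percent inhibition, with 0–10% classed as safe to the crop.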

Setaria viridis [1] = assay: Post-emergence herbicidal activity against Setaria viridis (green foxtail) assessed as inhibition at 75 g/hectare treated at one-leaf stage by green house assay; format: functional
Outline: (§2)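 Monocot weeds were sprayed postemergence in the greenhouse at the one-leaf stage with diluted formulation solutions. Primary dose was 150 g ai/ha, with follow-up doses of 75 and 37.5 g ai/ha for selected compounds. Activity is scored as percent herbicidal damage compared with an untreated control.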

Brassica juncea [2] = assay: Post-emergence herbicidal activity against Brassica juncea assessed as inhibition at 75 g/hectare treated at two-leaf stage by green house assay; format: functional
Outline: (§3)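 Greenhouse postemergence spray of diluted formulation solutions onto broadleaf weeds at the two-leaf stage. Primary screen at 150 g ai/ha, with selected compounds retested at 75 and 37.5 g ai/ha. Abutilon was tested at 150 g ai/ha only. Read-out is percent herbicidal damage relative to an untreated control.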

Amaranthus retroflexus [3] = assay: Post-emergence herbicidal activity against Amaranthus retroflexus assessed as inhibition at 75 g/hectare treated at two-leaf stage by green house assay; format: functional; outline: as §3
Amaranthus retroflexus [4] = assay: Post-emergence herbicidal activity against Amaranthus retroflexus assessed as inhibition at 150 g/hectare treated at two-leaf stage by green house assay; format: functional; outline: as §3
Echinochloa crus-galli [5] = assay: Post-emergence herbicidal activity against Echinochloa crus-galli (barnyard grass) assessed as inhibition at 75 g/hectare treated at one-leaf stage by green house assay; format: functional; outline: as §2
Brassica juncea [6] = assay: Post-emergence herbicidal activity against Brassica juncea assessed as inhibition at 37.5 g/hectare treated at two-leaf stage by green house assay; format: functional; outline: as §3
Brassica napus = assay: Toxicity in Brassica napus (oilseed rape) assessed as inhibition at 150 g/hectare; format: functional; outline: as §1
Digitaria sanguinalis [7] = assay: Post-emergence herbicidal activity against Digitaria sanguinalis (hairy crabgrass) assessed as inhibition at 37.5 g/hectare treated at one-leaf stage by green house assay; format: functional; outline: as §2
Eclipta prostrata [8] = assay: Post-emergence herbicidal activity against Eclipta prostrata assessed as inhibition at 37.5 g/hectare treated at two-leaf stage by green house assay; format: functional; outline: as §3
Setaria viridis [9] = assay: Post-emergence herbicidal activity against Setaria viridis (green foxtail) assessed as inhibition at 37.5 g/hectare treated at one-leaf stage by green house assay; format: functional; outline: as §2
Digitaria sanguinalis [10] = assay: Post-emergence herbicidal activity against Digitaria sanguinalis (hairy crabgrass) assessed as inhibition at 75 g/hectare treated at one-leaf stage by green house assay; format: functional; outline: as §2
Setaria viridis [11] = assay: Post-emergence herbicidal activity against Setaria viridis (green foxtail) assessed as inhibition at 150 g/hectare treated at one-leaf stage by green house assay; format: functional; outline: as §2
Glycine max = assay: Toxicity in Glycine max (soybean) plant assessed as inhibition at 150 g/hectare; format: organism-based; conditions: in vivo; outline: as §1
Zea mays = assay: Toxicity in Zea mays (maize) plant assessed as inhibition at 150 g/hectare; format: organism-based; conditions: in vivo; outline: as §1
Triticum aestivum = assay: Toxicity in Triticum aestivum (wheat) plant assessed as inhibition at 150 g/hectare; format: organism-based; conditions: in vivo; outline: as §1
Oryza sativa = assay: Toxicity in Oryza sativa (rice) plant assessed as inhibition at 150 g/hectare; format: organism-based; conditions: in vivo; outline: as §1
Echinochloa crus-galli [12] = assay: Post-emergence herbicidal activity against Echinochloa crus-galli (barnyard grass) assessed as inhibition at 37.5 g/hectare treated at one-leaf stage by green house assay; format: functional; outline: as §2
Eclipta prostrata [13] = assay: Post-emergence herbicidal activity against Eclipta prostrata assessed as inhibition at 150 g/hectare treated at two-leaf stage by green house assay; format: functional; outline: as §3
Amaranthus retroflexus [14] = assay: Post-emergence herbicidal activity against Amaranthus retroflexus assessed as inhibition at 37.5 g/hectare treated at two-leaf stage by green house assay; format: functional; outline: as §3
Brassica juncea [15] = assay: Post-emergence herbicidal activity against Brassica juncea assessed as inhibition at 150 g/hectare treated at two-leaf stage by green house assay; format: functional; outline: as §3
Eclipta prostrata [16] = assay: Post-emergence herbicidal activity against Eclipta prostrata assessed as inhibition at 75 g/hectare treated at two-leaf stage by green house assay; format: functional; outline: as §3
Abutilon theophrasti = assay: Post-emergence herbicidal activity against Abutilon theophrasti (velvetleaf) assessed as inhibition at 150 g/hectare treated at two-leaf stage by green house assay; format: functional; outline: as §3
Echinochloa crus-galli [17] = assay: Post-emergence herbicidal activity against Echinochloa crus-galli (barnyard grass) assessed as inhibition at 150 g/hectare treated at one-leaf stage by green house assay; format: functional; outline: as §2
Digitaria sanguinalis [18] = assay: Post-emergence herbicidal activity against Digitaria sanguinalis (hairy crabgrass) assessed as inhibition at 150 g/hectare treated at one-leaf stage by green house assay; format: functional; outline: as §2
Ammannia baccifera [19] = assay: Post-emergence herbicidal activity against Ammannia baccifera assessed as inhibition at 75 g/hectare by green house assay; format: functional
Ipomoea nil [20] = assay: Post-emergence herbicidal activity against Ipomoea nil (Japanese morning glory) assessed as inhibition at 150 g/hectare by green house assay; format: functional
Chenopodium album [21] = assay: Post-emergence herbicidal activity against Chenopodium album assessed as inhibition at 75 g/hectare by green house assay; format: functional
Pontederia vaginalis [22] = assay: Post-emergence herbicidal activity against Monochoria vaginalis assessed as inhibition at 75 g/hectare by green house assay; format: functional
[23] = system: Brassica rapa subsp. chinensis; assay: Post-emergence herbicidal activity against Brassica rapa subsp. chinensis assessed as inhibition at 150 g/hectare by green house assay; format: functional
Amaranthus retroflexus [24] = assay: Post-emergence herbicidal activity against Amaranthus retroflexus assessed as inhibition at 150 g/hectare by green house assay; format: functional
Pontederia vaginalis [25] = assay: Post-emergence herbicidal activity against Monochoria vaginalis assessed as inhibition at 150 g/hectare by green house assay; format: functional
Brassica oleracea [26] = assay: Post-emergence herbicidal activity against Brassica oleracea assessed as inhibition at 75 g/hectare by green house assay; format: functional
Brassica juncea [27] = assay: Post-emergence herbicidal activity against Brassica juncea assessed as inhibition at 150 g/hectare by green house assay; format: functional
Ipomoea nil [28] = assay: Post-emergence herbicidal activity against Ipomoea nil (Japanese morning glory) assessed as inhibition at 75 g/hectare by green house assay; format: functional
[29] = system: Brassica rapa subsp. oleifera; assay: Post-emergence herbicidal activity against Brassica rapa subsp. oleifera assessed as inhibition at 150 g/hectare by green house assay; format: functional
[30] = system: Brassica rapa subsp. chinensis; assay: Post-emergence herbicidal activity against Brassica rapa subsp. chinensis assessed as inhibition at 75 g/hectare by green house assay; format: functional
Brassica juncea [31] = assay: Post-emergence herbicidal activity against Brassica juncea assessed as inhibition at 75 g/hectare by green house assay; format: functional
Radish [32] = assay: Post-emergence herbicidal activity against Raphanus sativus (radish) assessed as inhibition at 150 g/hectare by green house assay; format: functional
Radish [33] = assay: Post-emergence herbicidal activity against Raphanus sativus (radish) assessed as inhibition at 75 g/hectare by green house assay; format: functional
Chenopodium album [34] = assay: Post-emergence herbicidal activity against Chenopodium album assessed as inhibition at 150 g/hectare by green house assay; format: functional
Amaranthus retroflexus [35] = assay: Post-emergence herbicidal activity against Amaranthus retroflexus assessed as inhibition at 75 g/hectare by green house assay; format: functional
Ammannia baccifera [36] = assay: Post-emergence herbicidal activity against Ammannia baccifera assessed as inhibition at 150 g/hectare by green house assay; format: functional
Brassica oleracea [37] = assay: Post-emergence herbicidal activity against Brassica oleracea assessed as inhibition at 150 g/hectare by green house assay; format: functional
[38] = system: Brassica rapa subsp. oleifera; assay: Post-emergence herbicidal activity against Brassica rapa subsp. oleifera assessed as inhibition at 75 g/hectare by green house assay; format: functional

CC1(C)COP(=O)(C(OC(=O)COc2ccc(Cl)cc2Cl)c2ccccc2)OC1 (stereo not given)
inhibition (INH) (Gossypium hirsutum): 40%
inhibition at 75 g/ha (Setaria viridis [1]): 0%
inhibition at 75 g/ha (Brassica juncea [2]): 95%
inhibition at 75 g/ha (Amaranthus retroflexus [3]): 80%
inhibition at 150 g/ha (Amaranthus retroflexus [4]): 90%
inhibition at 75 g/ha (Echinochloa crus-galli [5]): 0%
inhibition at 37.5 g/ha (Brassica juncea [6]): 90%
inhibition at 150 g/ha (Brassica napus): 40%
inhibition at 37.5 g/ha (Digitaria sanguinalis [7]): 0%
inhibition at 37.5 g/ha (Eclipta prostrata [8]): 50%
inhibition at 37.5 g/ha (Setaria viridis [9]): 0%
inhibition at 75 g/ha (Digitaria sanguinalis [10]): 0%
inhibition at 150 g/ha (Setaria viridis [11]): 0%
inhibition (INH) (Glycine max): 30%
inhibition (INH) (Zea mays): 0%
inhibition (INH) (Triticum aestivum): 10%
inhibition (INH) (Oryza sativa): 10%
inhibition at 37.5 g/ha (Echinochloa crus-galli [12]): 0%
inhibition at 150 g/ha (Eclipta prostrata [13]): 80%
inhibition at 37.5 g/ha (Amaranthus retroflexus [14]): 50%
inhibition at 150 g/ha (Brassica juncea [15]): 100%
inhibition at 75 g/ha (Eclipta prostrata [16]): 55%
inhibition at 150 g/ha (Abutilon theophrasti): 98%
inhibition at 150 g/ha (Echinochloa crus-galli [17]): 0%
inhibition at 150 g/ha (Digitaria sanguinalis [18]): 0%

CC1(C)COP(=O)(C(OC(=O)COc2ccc(Cl)cc2Cl)c2ccc(Cl)cc2Cl)OC1 (stereo not given)
inhibition (INH) (Gossypium hirsutum): 20%
inhibition at 75 g/ha (Setaria viridis [1]): 0%
inhibition at 75 g/ha (Brassica juncea [2]): 55%
inhibition at 75 g/ha (Amaranthus retroflexus [3]): 20%
inhibition at 150 g/ha (Amaranthus retroflexus [4]): 80%
inhibition at 75 g/ha (Echinochloa crus-galli [5]): 0%
inhibition at 37.5 g/ha (Brassica juncea [6]): 50%
inhibition at 150 g/ha (Brassica napus): 40%
inhibition at 37.5 g/ha (Digitaria sanguinalis [7]): 0%
inhibition at 37.5 g/ha (Eclipta prostrata [8]): 30%
inhibition at 37.5 g/ha (Setaria viridis [9]): 0%
inhibition at 75 g/ha (Digitaria sanguinalis [10]): 0%
inhibition at 150 g/ha (Setaria viridis [11]): 0%
inhibition (INH) (Glycine max): 30%
inhibition (INH) (Zea mays): 10%
inhibition (INH) (Triticum aestivum): 0%
inhibition (INH) (Oryza sativa): 10%
inhibition at 37.5 g/ha (Echinochloa crus-galli [12]): 0%
inhibition at 150 g/ha (Eclipta prostrata [13]): 70%
inhibition at 37.5 g/ha (Amaranthus retroflexus [14]): 20%
inhibition at 150 g/ha (Brassica juncea [15]): 100%
inhibition at 75 g/ha (Eclipta prostrata [16]): 34%
inhibition at 150 g/ha (Abutilon theophrasti): 95%
inhibition at 150 g/ha (Echinochloa crus-galli [17]): 0%
inhibition at 150 g/ha (Digitaria sanguinalis [18]): 0%

O=C(O)CNCP(=O)(O)O [GLYPHOSATE]
inhibition at 75 g/ha (Ammannia baccifera [19]): 100%
inhibition at 150 g/ha (Ipomoea nil [20]): 60%
inhibition at 75 g/ha (Chenopodium album [21]): 70%
inhibition at 75 g/ha (Pontederia vaginalis [22]): 100%
inhibition at 150 g/ha [23]: 80%
inhibition at 150 g/ha (Amaranthus retroflexus [24]): 90%
inhibition at 150 g/ha (Pontederia vaginalis [25]): 100%
inhibition at 75 g/ha (Brassica oleracea [26]): 70%
inhibition at 150 g/ha (Brassica juncea [27]): 80%
inhibition at 75 g/ha (Ipomoea nil [28]): 60%
inhibition at 150 g/ha [29]: 100%
inhibition at 75 g/ha [30]: 70%
inhibition at 75 g/ha (Brassica juncea [31]): 30%
inhibition at 150 g/ha (Radish [32]): 65%
inhibition at 75 g/ha (Radish [33]): 60%
inhibition at 150 g/ha (Chenopodium album [34]): 90%
inhibition at 75 g/ha (Amaranthus retroflexus [35]): 90%
inhibition at 150 g/ha (Ammannia baccifera [36]): 100%
inhibition at 150 g/ha (Brassica oleracea [37]): 80%
inhibition at 75 g/ha [38]: 100%
